According to ChEMBL document CHEMBL1268833, “Molecular docking and structure-activity relationship studies on benzothiazole based non-peptidic BACE-1 inhibitors” (Bioorg Med Chem Lett, 2010):

Columns and labels:
[1] = biological target: T1, Beta-secretase 1 (Homo sapiens, UniProt P56817); test: Inhibition of human BACE1 at 50 uM by FRET assay
Outline: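 FRET assay kit for BACE-1 activity, run per a previously described protocol; each compound was tested at 50 µM as the initial screening concentration; percent inhibition is given as the mean of duplicate measurements.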

[2] = biological target: T1, Beta-secretase 1; test: Inhibition of human BACE1 by FRET assay
Outline: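 IC50 values were measured against BACE-1 with a FRET assay kit following an earlier-described protocol; values are means of duplicate measurements.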

T1 sequence (P56817 whole entry): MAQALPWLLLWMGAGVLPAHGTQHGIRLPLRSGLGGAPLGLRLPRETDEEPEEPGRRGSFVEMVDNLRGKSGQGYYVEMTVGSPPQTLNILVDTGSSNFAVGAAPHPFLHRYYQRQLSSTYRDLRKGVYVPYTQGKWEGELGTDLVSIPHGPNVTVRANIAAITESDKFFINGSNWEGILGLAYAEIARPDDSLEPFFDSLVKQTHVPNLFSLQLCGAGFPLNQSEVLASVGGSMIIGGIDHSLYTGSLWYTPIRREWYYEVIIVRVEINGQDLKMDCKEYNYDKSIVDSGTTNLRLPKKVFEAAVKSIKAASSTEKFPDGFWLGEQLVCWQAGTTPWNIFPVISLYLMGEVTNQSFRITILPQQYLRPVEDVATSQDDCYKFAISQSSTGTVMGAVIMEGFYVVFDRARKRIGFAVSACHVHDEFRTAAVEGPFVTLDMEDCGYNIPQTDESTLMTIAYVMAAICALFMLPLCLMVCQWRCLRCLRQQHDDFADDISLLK

inhibition [1] [%] | IC50 [2] [µM] | SMILES
80 | 20 | O=C(CSc1nc2ccc(Nc3nc(N4CCCCC4)nc(N4CCCCC4)n3)cc2s1)c1ccc(F)cc1
0.5 | – | Cc1ccccc1NC(=O)CSc1nc2ccc(Nc3nc(N4CCOCC4)nc(N4CCOCC4)n3)cc2s1
42 | – | CCOC(=O)CSc1nc2ccc(Nc3nc(N4CCOCC4)nc(N4CCOCC4)n3)cc2s1
0 | – | O=C(CSc1nc2ccc(Nc3nc(N4CCOCC4)nc(N4CCOCC4)n3)cc2s1)Nc1cccc(C(F)(F)F)c1
100 | 2.83 | Cc1cccc(NC(=O)CSc2nc3ccc(Nc4nc(N5CCCC5)nc(N5CCCC5)n4)cc3s2)c1C
0 | – | Cc1ccc(CNC(=O)CSc2nc3ccc(Nc4nc(N5CCOCC5)nc(N5CCOCC5)n4)cc3s2)cc1
16 | – | O=C(CSc1nc2ccc(Nc3nc(N4CCOCC4)nc(N4CCOCC4)n3)cc2s1)N1CCOCC1
93 | 20 | O=C(CSc1nc2ccc(Nc3nc(N4CCCC4)nc(N4CCCC4)n3)cc2s1)c1ccccc1
88 | 3 | O=C(CSc1nc2ccc(Nc3nc(N4CCCC4)nc(N4CCCC4)n3)cc2s1)NCCOc1ccccc1
83 | 1.7 | O=C(CSc1nc2ccc(Nc3nc(N4CCCC4)nc(N4CCCC4)n3)cc2s1)NCc1ccccc1
50 | 50 | O=C(CSc1nc2ccc(Nc3nc(N4CCOCC4)nc(N4CCOCC4)n3)cc2s1)Nc1ccccc1Cl
100 | 0.12 | O=C(CSc1nc2ccc(Nc3nc(N4CCCC4)nc(N4CCCC4)n3)cc2s1)Nc1ccccc1
0 | – | O=C(CSc1nc2ccc(Nc3nc(N4CCOCC4)nc(N4CCOCC4)n3)cc2s1)NCCOc1ccccc1
50 | 50 | O=C(CSc1nc2ccc(Nc3nc(N4CCOCC4)nc(N4CCOCC4)n3)cc2s1)NCc1ccccc1
58 | > 50 | O=C(CSc1nc2ccc(Nc3nc(N4CCCCC4)nc(N4CCCCC4)n3)cc2s1)Nc1ccccc1
73 | 18 | COc1ccc(OC)c(NC(=O)CSc2nc3ccc(Nc4nc(N5CCCCC5)nc(N5CCCCC5)n4)cc3s2)c1
77 | 17.2 | CCOc1ccc(NC(=O)CSc2nc3ccc(Nc4nc(N5CCCCC5)nc(N5CCCCC5)n4)cc3s2)cc1
100 | > 50 | CCOc1ccc(NC(=O)CSc2nc3ccc(Nc4nc(N5CCOCC5)nc(N5CCOCC5)n4)cc3s2)cc1
82 | > 50 | Cc1cc(C)c(NC(=O)CSc2nc3ccc(Nc4nc(N5CCOCC5)nc(N5CCOCC5)n4)cc3s2)c(C)c1
100 | 1.77 | CCOC(=O)CSc1nc2ccc(Nc3nc(N4CCCC4)nc(N4CCCC4)n3)cc2s1
87 | 0.69 | O=C(CSc1nc2ccc(Nc3nc(N4CCCC4)nc(N4CCCC4)n3)cc2s1)NCc1ccco1
100 | 14.7 | O=C(CSc1nc2ccc(Nc3nc(N4CCOCC4)nc(N4CCOCC4)n3)cc2s1)N1c2ccccc2CCc2ccccc21
